# Sampled rows, rich in hits. Any-hit rate of the full collection: about 2.9%.
# SENP1 inh: human SENP1 catalytic domain inhibitors, primary screen, biochemical, FRET, uHTS. Sentrin-specific protease 1 (Homo sapiens), Q9P0U3. recombinant SENP1 catalytic domain, CyPet-SUMO1-YPet FRET cleavage. inhibition, % at 10 µM. 360,000 tested, 0.21% active. AID 624204, 2012;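 active = inhibition at least 30% at 10 µM, raw YFP signal under a set limit, fluorescence ratio 0.5 to 1.5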;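 note: 0% = enzyme with DMSO and 100% = no enzyme wells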
#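 Assay system: hSENP1 catalytic domain, recombinant. Amount: SENP1 enzyme, 20 pM final. Schedule: 50 min reaction, RT, dark. Technique: FRET, CFP and YFP emission. Control set: no-enzyme wells low, DMSO-plus-enzyme wells high control.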
# SENP8 block-1: SENP8 protease inhibitors, primary screen, biochemical, luminescence; 330,000 tested, 1.2% active; AID 2540, 2010; Sentrin-specific protease 8 (Homo sapiens), Q96LD8; purified SENP8, Z-RLRGG-aminoluciferin cleavage; inhibition, % at 10 µM; in the data active = inhibition above about 50%
# Apaf1 inhib: inhibitors of human Apaf-1 apoptosome, primary screen, biochemical, DEVD-Rh110 fluorescence, uHTS; Apoptotic protease-activating factor 1 (Homo sapiens), O14727; 330,000 tested, 0.71% active; reconstituted apoptosome caspase-3 activity; inhibition, % at 20 µM; active = inhibition of at least 40% at 20 µM;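 note: plate controls were DMSO wells for no effect and DEVD-CHO caspase inhibitor wells for full effect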
#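 Assay system: Apoptosome proteins | Medium: pH 7.5 Hepes buffer with CHAPS, BSA, DTT | Also added: Cytochrome c and DEVD-Rh110 substrate | Times: 30 min plus 50 min, RT | Detection: Rhodamine 110 fluorescence at Ex 480/Em 540 nm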
# SENP7 inh: SENP7 protease inhibitors, primary screen, biochemical, luminescence, uHTS; Sentrin-specific protease 7 (Homo sapiens), Q9BQF6; recombinant SENP7, Z-RLRGG-aminoluciferin luminescence, 40 min; inhibition, % at 5 µM; 330,000 tested, 1.5% active; AID 434973, 2010;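 active = inhibition above about 50% at the single test dose, limit read from the data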;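 note: plate controls were DMSO with enzyme for no effect and no enzyme buffer wells for full effect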
# SENP6 block: SENP6 protease inhibitors, primary screen, biochemical, luminescence, uHTS | Sentrin-specific protease 6 (Homo sapiens), Q9GZR1 | Recombinant SENP6 catalytic domain, aminoluciferin luminescence | AID 2599, 2010 | 330,000 tested, 1.8% active | inhibition, % at 10 µM;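 active = inhibition above about 50% at the single tested dose, limit read from the data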;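 note: plate controls were DMSO wells with enzyme for no effect and DMSO wells lacking enzyme for full effect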
# Target sequence (Q9GZR1 628-1112 limits assumed): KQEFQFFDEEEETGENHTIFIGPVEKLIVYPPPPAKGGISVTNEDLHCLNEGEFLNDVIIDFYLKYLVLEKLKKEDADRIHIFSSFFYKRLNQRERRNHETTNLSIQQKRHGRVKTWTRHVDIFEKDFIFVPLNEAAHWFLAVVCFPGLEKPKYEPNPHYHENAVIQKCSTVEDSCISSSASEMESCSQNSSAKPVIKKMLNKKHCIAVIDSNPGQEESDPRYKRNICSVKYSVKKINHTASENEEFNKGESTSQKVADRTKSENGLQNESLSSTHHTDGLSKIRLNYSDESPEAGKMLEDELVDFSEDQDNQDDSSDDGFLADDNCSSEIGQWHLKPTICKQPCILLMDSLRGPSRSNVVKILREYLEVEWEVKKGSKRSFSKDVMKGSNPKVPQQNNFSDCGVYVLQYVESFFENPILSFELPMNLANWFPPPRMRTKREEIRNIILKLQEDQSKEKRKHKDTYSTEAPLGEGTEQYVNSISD
# SENP8 block-2: human SENP8 protease inhibitors, primary screen, biochemical, fluorescence, Nedd8 protein substrate, uHTS | recombinant SENP8 | inhibition, % at 20 µM | 360,000 tested, 0.64% active | AID 602440, 2012; in the data active = inhibition mostly above about 40%, no sharp cut-off; inactive = mostly below about 27%
# Apaf-1 inh conf2: Apaf-1 inhibitors, single-dose retest, confirmation, biochemical, fluorescence, DEVD-Rh110, 20 µM; AID 504614, 2011; 1,800 tested, 25% active; inhibition, % at 20 µM; reconstituted apoptosome, caspase-3 DEVD-Rh110 fluorescence; shares compounds with Apaf1 inhib;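 active = mean inhibition of at least 40% at 20 µM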;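 note: plate controls were DMSO wells for no effect and DEVD-CHO caspase inhibitor control wells for full effect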
# Rh110 interf inh: Rh110 fluorescence interference by putative Apaf-1 inhibitors, confirmation, artefact control for Apaf-1 inhibitor project, biochemical, 20 µM | 1,800 tested, under 10 active | quenched caspase reaction | shares compounds with Apaf1 inhib | AID 504615, 2011 | activation (fluorescence interference), % at 20 µM;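 active = signal rise of 40% or more at 20 µM, treated as a fluorescence artifact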
# Apaf1 inh interf: fluorescence interference of Apaf-1 inhibitor hits, dose response, artefact control for Apaf-1 inhibitor project. shares compounds with Apaf1 inhib. fluorescence interference counterscreen, Apaf-1 assay format. IC50, µM. 460 tested, under 10 active; call rule not given here
# The depositor's hits bear a star; i = inactive; / = no result shown.
SMILES,SENP1 inh,SENP8 block-1,Apaf1 inhib,SENP7 inh,SENP6 block,SENP8 block-2,Apaf-1 inh conf2,Rh110 interf inh,others
O=C(c1ccc2ncsc2c1)N1CCCC(C(F)(F)F)C1 (stereo unspecified),-1,-18,42*,6,-16,-19,31,5,
CCOC(=O)c1c(C)c2c(=O)[nH]cnc2n1-c1ccccc1,1,7,58*,10,-6,3,12,-5,
COn1c2c(c3c4nonc4ccc31)CCCC2,-20,2,47*,1,38,-263,52*,10,
COC(=O)[C@]12CCCCC=C1N(Cc1ccc3c(c1)OCO3)C(=O)[C@H](CC(=O)NCC1CCCCC1)C2,3,/,/,/,/,13,/,/,
COCCN(Cc1ccccc1)C(=O)C1CCN(S(=O)(=O)c2ccc3c(c2)OCCO3)CC1,0,1,49*,9,-3,6,33,12,
O=C(/C=C/c1ccc([N+](=O)[O-])cc1)OCC(=O)N1CCCC1,5,7,5,12,-17,22,/,/,
Cc1cc(C)c2sc(N(CCCN(C)C)C(=O)c3ccc(S(=O)(=O)N(C)C4CCCCC4)cc3)nc2c1,-1,0,40*,-6,1,10,23,8,
CCN1/C(=C/c2ccc3cc(C)ccc3[n+]2CC)Sc2ccc3sccc3c21,58*,26,62*,5,-75,34,60*,-9,Apaf1 inh interf=>100
C[C@H](CO)N1C[C@H](C)[C@H](CN(C)S(=O)(=O)c2ccc(F)cc2)OCc2cnnn2CCCC1=O,-2,/,/,/,/,15,/,/,
CN(C)CCCN1c2ccccc2Sc2ccc(C(F)(F)F)cc21,1,-3,43*,3,0,-36,9,16,
O=C(Oc1ccc(Br)cc1C(=S)N1CCCC1)c1ccccc1Cl,-2,4,14,10,-10,8,/,/,
Cc1ccc(S(=O)(=O)/N=C2\C=C(Nc3cccc(C(=O)O)c3)C(=O)c3ccccc32)cc1,-1,93*,94*,64*,91*,83*,98*,9,Apaf1 inh interf=>100
OCCN1CCN(CCCN2c3ccccc3Sc3ccc(C(F)(F)F)cc32)CC1,0,1,48*,7,-4,-34,9,5,
Cc1ccc(-c2nn3c(-c4ccco4)nnc3c3ccccc23)cc1S(=O)(=O)NCC1CCCO1 (stereo unspecified),0,7,66*,2,3,-20,83*,7,Apaf1 inh interf=>100
C/C=C(\C)C(=O)NCCN1C2=NC[C@@H](Cc3ccccc3)N2C[C@@H]1Cc1ccc(OC)cc1,-2,-10,40*,-3,1,14,9,8,
O=C1C=C(N2CCOCC2)c2ccccc2C1=O,0,94*,98*,90*,90*,-150,100*,-3,Apaf1 inh interf=>100
CCCc1nnc(NC(=O)CN2CCOCC2)s1,2,-4,-1,-5,-15,12,/,/,
O=C(N1CCCCC1)N1CCN(S(=O)(=O)c2ccccc2)CC1,1,-6,-5,7,9,2,/,/,
CCCCCCCCCCCCOC(=O)C[N+](C)(C)C,/,-4,46*,-4,-44,/,10,1,
COc1ccc(C2=Nc3ccccc3N(C(=O)c3cnccn3)C2C(=O)NC2CCCC2)cc1 (stereo unspecified),18,/,/,/,/,-34,/,/,
Cc1cc2cc(CNC(=O)Nc3cccc(Cl)c3)ccc2n1C,-3,-7,49*,-4,6,-11,12,2,
Cc1cccc(/C=N/Nc2cc(N3CCOCC3)nc(N3CCOCC3)n2)c1,-4,6,68*,19,20,8,33,4,
CN(C)S(=O)(=O)c1cccc(NC(=O)c2ccc(NS(=O)(=O)c3cccs3)cc2)c1,2,3,-13,-6,-4,19,/,/,
C#CCOCCOCCOCCNc1nc(N2CCN(C(=O)CCCCCCCCCCNC(=O)[C@H]([C@@H](C)CC)n3cc(CCCCN=C(N)N)nn3)CC2)nc(N2CCN(C(=O)CCCCCCCCCCNC(=O)[C@H](CCCCN)n3cc(C)nn3)CC2)n1,/,-34,73*,-9,-58,/,63*,13,Apaf1 inh interf=>100
CC(NC(=O)c1ccc(NC2=NC3CS(=O)(=O)CC3S2)cc1)c1ccccc1 (stereo unspecified),0,1,-6,4,-13,11,/,/,
SMILES,SENP1 inh,SENP8 block-1,Apaf1 inhib,SENP7 inh,SENP6 block,SENP8 block-2,Apaf-1 inh conf2,Rh110 interf inh,others
CC1(C)N=C(N)N=C(N)N1CCCCc1ccccc1,-2,/,/,/,/,12,/,/,
Cn1c(C(=O)NN)cc2cc(Oc3ccccc3)ccc21,0,-4,8,2,-34,-148,/,/,
O=C(CSc1nnc(SCc2ccc(Cl)cc2)s1)N/N=C/c1c[nH]c2ccccc12,3,/,/,/,/,28,/,/,
CCCCS/C(N)=N/N=C/c1cc(C)ccc1O,-1,-9,27,-6,-20,11,/,/,
Cc1cccc(NC(=O)CSCC(=O)N(C)Cc2ccc(Cl)c(Cl)c2)c1,1,-6,63*,-12,-1,5,46*,12,Apaf1 inh interf=>100
CN(C)CCCNC(=O)C[C@H]1C[C@H](C(=O)N2CCCCC2)[C@@]2(CCc3ccccc3)c3[nH]c4cc(-c5ccco5)ccc4c3CCN2C1=O,-4,/,72*,-1,/,-301,28,11,
O=C(Nc1cccc(-c2ccc(N3CCOCC3)nn2)c1)c1ccccc1Cl,-2,6,-8,26,23,-7,/,/,
Cc1ccc(NC(=O)NCc2ccccn2)c(C)c1,1,-9,-2,-13,-7,14,/,/,
O=C(Nc1ccc(OC(F)F)c(Cl)c1)[C@@H]1CCCN1C(=O)c1cccs1,2,4,92*,-2,-6,24,11,6,
Cc1ccc(N2CC(C(=O)Nc3c4c(nn3C(C)(C)C)CS(=O)(=O)C4)CC2=O)cc1 (stereo unspecified),2,7,3,-4,10,5,/,/,
C#CCOCCOCCOCCNc1nc(N2CCN(C(=O)CCCCCCCCCCNC(=O)Cn3cc(CCCCCN)nn3)CC2)nc(N2CCN(C(=O)CCCCCCCCCCNC(=O)[C@H]([C@@H](C)CC)n3cc(CCCCN=C(N)N)nn3)CC2)n1,1,-17,85*,6,-31,30,69*,3,Apaf1 inh interf=>100

# Assay outcomes deposited in PubChem by Sanford-Burnham Center for Chemical Genomics.
